Assay outcomes deposited in PubChem BioAssay by several laboratories.
Yeast lifespan up: compounds extending yeast replicative lifespan, primary screen, S. cerevisiae, OD615 | AID 775, 2007 | inhibition of the nicotinamide effect, % at 10 µM | S. cerevisiae growth with nicotinamide; deaD strain in restrictive glucose medium | 0.68% of 130,000 active;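 active means inhibition above a set limit, placed 3 SD over the median of all compounds, cut at about 26% in these data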
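Test system: DeaD-strain S. cerevisiae / Buffer or medium: restrictive glucose medium / Also added: nicotinamide 1.5 mM / Doses: one concentration, 10 µM, DMSO 0.25% / Schedule: 48 h at 30 °C / Signal: OD615 measurement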
RAM inhibit: inhibitors of the yeast RAM network, primary screen, dse1pr::URA3 reporter, 5-FOA selection; S. cerevisiae dse1pr::URA3 reporter, 5-FOA growth OD615, 2 d; analog-sensitive cbk1-as2 kinase mutant strain; inhibition, % at 50 µM; 1.8% of 190,000 active; AID 868, 2007;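 active means inhibition above a set limit, 3 SD over mean compound inhibition, cut at about 8.4% in these data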;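 further: inhibition rescues growth on 5-FOA so higher OD means more RAM inhibition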
Yeast growth inh: growth inhibitors of yeast BB579 in restrictive medium, primary screen, yeast lifespan-shortening project, S. cerevisiae; inhibition, % at 10 µM; 0.51% of 140,000 active; OD615, 48 h;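 active means inhibition above a set limit, 3 SD over the mean compound inhibition, cut at about 44% in these data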
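System: DeaD yeast strain BB579; buffer or medium: CSMM-D dextrose restrictive medium; technique: OD at 615 nm; schedule: 4 h cell preincubation, 48 h compound exposure, 30 °C humidified; doses: single 10 µM dose; controls: amphotericin B 10 µg/mL, positive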
SDO1 yeast rescue: growth rescue of sdo1-depleted yeast, primary screen, S. cerevisiae, bone marrow failure model; S. cerevisiae sdo1-depleted JHY4D growth rescue, OD600 30 h; hits give high values; pdr5 snq2 efflux-pump mutant strain; z-score at 10 µM; AID 817, 2007; 0.21% of 140,000 active;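 active means z-score above 3 at both the 24 hr and the 30 hr optical density reads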
SDO1 rescue DR: SDO1-depleted yeast growth rescue, concentration-response, diseases of bone marrow failure, JHY4D, OD600; S. cerevisiae JHY4D (SDO1-depleted) growth rescue, 30 h; hits give high values; efflux-deficient strain, SNQ2 and PDR5 mutated; AID 949, 2007; shares compounds with SDO1 yeast rescue; OD recovery (test concentration not listed); 44% of 440 active;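 active means yeast growth recovered at 30 hours, either rising with dose fitted slope above 0.001 or with average optical density gain above 0.07, some results past the limit were not filed as active; inactive means growth falling with dose or no effect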
A number is an active result; – = inactive; · = not tested or not shown. Rows were chosen to be rich in hits. Some 2.7% of all compounds tested hit in one or more screens of this group.

SMILES	Yeast lifespan up	RAM inhibit	Yeast growth inh	SDO1 yeast rescue	others
COC(=O)c1c(C)[nH]c(C(=O)/C=C/c2cccc(Cl)c2)c1C	–	–	–	10.8	SDO1 rescue DR=–
CCCN(CCC)CCCn1c(=O)[nH]c2ccccc21	·	–	·	·
C=CC[C@@H]1Cc2c(Br)ccc(Br)c2[C@@H](CC=C)N1	–	–	–	6.52	SDO1 rescue DR=0.104
COc1ccccc1N1CCN(C(=O)c2ccc3c(Cl)c4c(nc3c2)CCCC4)CC1	28	–	–	–
Cc1ccc(NC(=S)N/N=C/c2c(C)[nH]c3ccccc23)cc1	·	–	·	·
COc1ccc(C(=O)C/C(=C\C(=O)c2ccc(C)cc2)c2ccccc2)cc1	33	11	–	–
N=c1c2c3c(sc2ncn1CCN1CCOCC1)CCCCC3	–	–	–	11.4	SDO1 rescue DR=–
CN(C)C(=O)c1ccccc1Sc1ccc(Cl)cc1Cl	–	–	–	–
O=C(Nc1nc(COc2ccccc2)cs1)C12CC3CC(CC(C3)C1)C2	–	9.4	–	–
COC(=O)C1=C(C)N=C2SC(C)C(=O)N2C1c1ccc(C(=O)OC)cc1 (stereo not drawn)	–	–	–	–
O=C(NCCc1ccccc1)c1ccnc(/C=N/O)c1	–	–	–	7.99	SDO1 rescue DR=–
Cc1nc2c(-c3ccccc3)c(C)nn2c(C)c1CCC(=O)N1CCOCC1	–	–	–	–
Cc1cc([N+](=O)[O-])c2[nH]c(C(=O)N/N=C/c3ccccc3C(=O)O)c(-c3ccccc3)c2c1	–	8.7	–	–
CCOC(=O)c1c(-c2ccccc2)csc1NC(=O)CSc1nncs1	–	11	–	–
O=[N+]([O-])c1ccccc1NCCNS(=O)(=O)c1ccc(Cl)cc1	–	–	–	–
CCn1c(Cn2nnc(-c3ccccc3)n2)nnc1SCC(=O)N1CCOCC1	–	–	–	–
Cc1ccc(C(=O)COc2ccccc2N2C(=O)c3ccccc3C2=O)cc1	–	8.8	–	–
Cn1nc(C(=O)Nc2c(-c3ccccc3)nc3sccn23)c2ccccc2c1=O	–	9.2	–	–
Cc1ccc(C(C2C(=O)CC(C)(C)CC2=O)C2C(=O)CC(C)(C)CC2=O)s1	34	–	–	–
CCCn1cnc2scc(-c3ccc(C)cc3)c2c1=O	·	–	·	·
CCn1c(O)c(N=NC2=NC(=O)CS2)c2ccccc21	–	–	–	15.9	SDO1 rescue DR=–
COc1ccc(C2CC(c3ccccc3)=NN2C(=O)CSc2ncccn2)cc1 (stereo not drawn)	–	10.7	–	–
Cc1nccn1S(=O)(=O)c1ccc(Br)cc1Br	–	–	–	–
COc1ccc(/C=C/C(=O)Nc2cc(F)ccc2C)cc1S(=O)(=O)N1CCOCC1	·	–	·	·
CN(c1ccccc1)c1nc2ccsc2c(=O)s1	88	–	–	–
SMILES	Yeast lifespan up	RAM inhibit	Yeast growth inh	SDO1 yeast rescue	others
CCOc1ccc(NC(=O)c2ccncc2)cc1	–	–	–	4.08	SDO1 rescue DR=–
Cc1c(NC(=O)c2cc(=O)[nH]c3ccccc23)c(=O)n(-c2ccccc2)n1C	–	–	–	–
COc1cc(OC)nc(Oc2ccccc2C(=O)Oc2ccc(C)cc2)n1	–	9.5	–	–
Cc1ccc2oc(=O)c3cnn(CC(=O)NCCN4CCOCC4)c3c2c1	–	–	–	–
COc1ccc(/C=C/C(=O)CC(O)(c2ccccc2)C(F)(F)F)cc1 (stereo not drawn)	·	–	–	–
Cn1cc(CNC(=O)c2cc(-c3ccccc3)nc3ccc(Br)cc23)cn1	–	–	–	–
CCOC(=O)Cn1cnc2c(nnn2Cc2ccc(Cl)cc2)c1=O	–	–	–	–
COc1ccc(-c2ccc(-c3noc(-c4ccccc4OC)n3)c(OC)n2)cc1	–	–	–	–
Cc1onc(-c2c(F)cccc2Cl)c1C(=O)NC1CCSC1=O (stereo not drawn)	–	–	–	4.99	SDO1 rescue DR=–
COC(=O)C1C(=O)OC(C)(C)C1C(C)C(=O)c1ccccc1 (stereo not drawn)	–	–	–	4.85	SDO1 rescue DR=–
Cc1cc2cc(CNS(=O)(=O)c3ccc4ccccc4c3)ccc2n1C	–	–	–	–
CC(=O)N(C(C)=O)N1C(=O)c2cccc3c(N4CCOCC4)ccc(c23)C1=O	·	–	·	·
CSc1nsc(SC)c1C(=O)N1CCN(S(=O)(=O)c2ccc(C)cc2)C1C (stereo not drawn)	–	–	–	3.85	SDO1 rescue DR=–
CCN(CC)c1ccc(/C=C2/C(=O)c3ccc(C(=O)O)cc3C2=O)cc1	–	9.9	–	–
COc1c(/C=N/Nc2ccc([N+](=O)[O-])cc2[N+](=O)[O-])c(C)nn1-c1ccccc1	–	–	–	–	SDO1 rescue DR=–
Cn1cc(C=O)c2ccccc21	·	–	·	·
CCCCCCNC(=O)CCNS(=O)(=O)c1ccc(C)cc1	·	–	·	·
COc1ccc(N=C2S/C(=C\c3ccc(C)o3)C(=O)N2CC(C)C)cc1	–	10.6	–	–
CCOC(=O)C1=C(C)N=c2s/c(=C/c3ccco3)c(=O)n2C1c1cccc(OC)c1 (stereo not drawn)	–	9.5	–	–
CN(C)CCCNC(=O)C1CCNCC1	–	–	–	3.1	SDO1 rescue DR=0.1
Nc1nc(-c2ccccc2)c(N=Nc2ccccc2Cl)s1	–	9.2	–	–
COC(=O)c1ccc2[nH]c(C)cc(=O)c2c1	–	–	–	5.96	SDO1 rescue DR=–
CN(Cc1nc2ccccc2c(=O)[nH]1)Cc1nc2ccsc2c(=O)[nH]1	·	–	·	·
O=C(C1COc2ccccc2O1)N1CCN(c2ccccc2F)CC1 (stereo not drawn)	–	–	–	3.15	SDO1 rescue DR=0.114
CCOc1ccc(CCN2CN(CC)CNC2=S)cc1OCC	·	–	·	·
SMILES	Yeast lifespan up	RAM inhibit	Yeast growth inh	SDO1 yeast rescue	others
O=C(Oc1c(Cl)cc(Cl)c2cccnc12)c1cccc([N+](=O)[O-])c1	–	–	100	–
COc1ccc(N2CCN(C(=O)CC34CC5CC(CC(C5)C3)C4)CC2)c([N+](=O)[O-])c1	–	10.0	–	–
CCOC(=O)Cn1nc(C)n(-c2ccc(C(C)C)cc2)c1=O	–	–	–	–
COc1ccc(-c2noc(CCC(=O)N(C)c3cccc(C)c3)n2)cc1	–	–	–	4.31	SDO1 rescue DR=–
Cc1nc2ccccn2c1C(=O)NCCCN1CCOCC1	–	–	–	–	SDO1 rescue DR=0.0889
O=C(COC(=O)/C=C/c1ccccc1)Nc1cccc(Oc2ccccc2)c1	–	8.9	–	–
O=[N+]([O-])c1cc(S(=O)(=O)N2CCCC2)ccc1N/N=C/c1ccccn1	–	–	–	–
Cc1ccc(S(=O)(=O)N2CCCCC2)cc1NC(=O)COC(=O)Cc1c(F)cccc1Cl	–	–	–	16.9	SDO1 rescue DR=0.0896
Cn1c(=O)c(=O)n(C)c2cc(S(=O)(=O)CCC(=O)N3CCOCC3)ccc21	–	–	–	–
Cc1ccc(C2/C(=C(\O)c3ccc4c(c3)OCCO4)C(=O)C(=O)N2CCCN(C)C)o1 (stereo not drawn)	–	–	–	6.86	SDO1 rescue DR=0.0972
CCOC(=O)c1cc2c(ccn2C)n1Cc1ccc(C#N)cc1	·	10.4	·	·
CCOC(=O)c1sc(N)c(C(=O)Nc2ccccc2OC)c1C	·	–	·	·
